“And” between values parts separate entries of the source, which are not always exact repeats. Equal entries are not always repeated. Where two headings read alike, the source gives them in different places.

The target of test [1] is T1, CYP261C1 (P450-SS9) (Photobacterium profundum, UniProt Q6LGK6).
T1 sequence (Q6LGK6 1-480): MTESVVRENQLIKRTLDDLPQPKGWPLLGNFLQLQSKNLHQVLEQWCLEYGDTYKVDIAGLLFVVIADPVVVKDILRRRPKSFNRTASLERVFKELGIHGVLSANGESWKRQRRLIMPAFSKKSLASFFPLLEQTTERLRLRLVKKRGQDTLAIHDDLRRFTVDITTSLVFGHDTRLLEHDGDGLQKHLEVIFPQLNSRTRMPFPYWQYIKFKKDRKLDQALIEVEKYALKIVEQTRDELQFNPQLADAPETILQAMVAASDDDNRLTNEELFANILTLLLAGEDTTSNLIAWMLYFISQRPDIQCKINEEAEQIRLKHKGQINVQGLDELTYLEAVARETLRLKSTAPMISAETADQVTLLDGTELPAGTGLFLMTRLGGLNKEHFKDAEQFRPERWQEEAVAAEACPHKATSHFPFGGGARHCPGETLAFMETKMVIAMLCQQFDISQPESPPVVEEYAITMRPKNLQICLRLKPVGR
The test is described as follows: absorbance spectral titration. In kind it is binding. The note with it: μM. The procedure, abridged: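 Recombinant CYP261C1 expressed in E. coli TOPP3, Ni-NTA purified, then separated into (+) and (−) forms on cation/anion exchange. Fatty-acid titrations tracked by absorbance spectra at 25 °C in 0.1 M Na-Hepes pH 7.4 with 0.5 mM EDTA. Spectral series underwent PCA, with least-squares fitting to high-spin, low-spin and P420 standards. Kd came from the tight-binding (square-root) equation.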

For test [2], the target named is CYP261D1 (P450-PE36). The test is described as follows: absorbance spectral titration. In kind it is binding, Moritella sp. PE36. The note with it: 0.1 M Na-Hepes pH 7.4, 0.5 mM EDTA, 25 °C, ambient pressure. Summed up:
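Recombinant His-tagged enzyme was expressed with […] and 0.5 mM IPTG for 48 h at 30 °C, then Ni-NTA purified. (+) and (−) forms were separated on cation-exchange and DEAE resins and dialyzed into Hepes/glycerol/KCl/TCEP. Titration spectra were taken in a stirred, thermostated cell and analysed by PCA/SVD against high-spin, low-spin and P420 standards. Spin-state changes were fitted to the tight-binding (square-root) equation.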

For the compound `CCCCC/C=C\C/C=C\C/C=C\C/C=C\CCCC(=O)O` [Arachidonic acid], the Kd was 9.7 µM and 10.4 µM in test [1] (Arachidonic acid / KD); 3.1 ± 0.6 µM in test [2] (read-out: Arachidonic acid / KD, (+) conformer); 8.9 ± 2.2 µM in test [2] (read-out: Arachidonic acid / KD, (−) conformer).

As to `CCCCCCCCCCCCCC(=O)O` [Myristic acid], the Kd in test [1] (Myristic acid / KD) is 8.1 µM and 3.6 µM; in test [2] (read-out: Myristic acid / KD, (+) conformer), 2.4 ± 0.7 µM; in test [2] (read-out: Myristic acid / KD, (−) conformer), 3 ± 1 µM.
